Here are results for six compounds from ChEMBL document CHEMBL1817613, “Antitumor actinopyranones produced by Streptomyces albus POR-04-15-053 isolated from a marine sediment” (J Nat Prod, 2011).

Molecules are shown by their SMILES. Structures can show the parent of a compound that is named as a salt. The source made the active and inactive calls. No cut-off for these calls is given here.

The target in assay [1] is T1, Epidermal growth factor receptor (Homo sapiens, UniProt P00533). The experiment in a line: Inhibition of EGFR autophosphorylation in human HeLa cells preincubated for 30 mins prior to EGF stimulation by Western blotting. Format: cell-based. The procedure, abridged:
(§1)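 Cells preincubated 30 min with vehicle, AG1478 or compound, then treated with EGF for 10 min. Lysed on ice 15 min in Tris-HCl pH 7.5/NaCl/NP-40/EDTA buffer with protease inhibitors, cleared at 14000g for 30 min at 4 °C. Equal extract amounts run on SDS-PAGE and blotted to PVDF. Probed for phospho-EGFR, phospho-ERK and phospho-JNK, then reprobed for total ERK and JNK.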

For assay [2], the system named is A549. As to the kind of experiment: Antitumor activity against human A549 cells after 72 hrs by SRB assay. Format: functional. The settings on record: A549, 72 h; for CC50: read-out: LC50 (the source's name). The procedure, abridged:
(§2)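 Cells kept in RPMI with 10% fetal calf serum, 2 mM L-glutamine, penicillin/streptomycin, 37 °C, 5% CO2. Triplicate cultures exposed 72 h to 10 concentrations from 10 to 0.0026 μg/mL. Fixed in 1% glutaraldehyde, stained with 0.4% SRB for 30 min, dye extracted in 10 mM Trizma base, absorbance at 490 nm. Doxorubicin positive control. GI50, TGI and LC50 interpolated from nonlinear-regression dose-response curves (mean ± SD).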

In assay [3] the target is T1, Epidermal growth factor receptor. As to the kind of experiment: Inhibition of EGFR-induced ERK phosphorylation in human HeLa cells preincubated for 30 mins prior to EGF stimulation by Western blotting. The assay is classed as cell-based. The procedure, abridged:
as §1
(A western blot detects proteins with antibodies after separation by electrophoresis.)

Assay [4] shares this target. The experiment in a line: Inhibition of EGFR-induced JNK1 phosphorylation in human HeLa cells preincubated for 30 mins prior to EGF stimulation by Western blotting. The assay is classed as cell-based. The procedure, abridged:
as §1

Assay [5] has as its system HeLa. The experiment in a line: Effect on total ERK2 level in human HeLa cells preincubated for 30 mins prior to EGF stimulation by Western blotting. Format: functional, cell-based. Summed up:
as §1

In assay [6] the test system is MDA-MB-231. The experiment in a line: Antitumor activity against human MDA-MB-231 cells after 72 hrs by SRB assay. Format: functional. The settings on record: MDA-MB-231, 72 h. Summed up: as §2
In general terms: In SRB staining, fixed cells bind dye roughly in proportion to their protein.

The test system of assay [7] is HeLa. As to the kind of experiment: Effect on total JNK1 level in human HeLa cells preincubated for 30 mins prior to EGF stimulation by Western blotting. Format: functional, cell-based. The procedure, abridged:
as §1

The test system of assay [8] is HT-29. As to the kind of experiment: Antitumor activity against human HT-29 cells after 72 hrs by SRB assay. The assay is classed as functional. The conditions noted are these: HT-29, 72 h. Summed up:
as §2

Assay [9] has as its target HIF-1alpha (Homo sapiens). As to the kind of experiment: Inhibition of HIF1alpha activation in human HeLa cells stimulated with deferoxamine by luciferase reporter gene assay. For orientation: In a reporter assay the amount or activity of a reporter protein is the signal.
Assay [10] addresses beta-catenin (Homo sapiens). The experiment in a line: Inhibition of beta-catenin activation in human SW480 cells by luciferase reporter gene assay.
The target in assay [11] is T1, Epidermal growth factor receptor. The experiment in a line: Inhibition of EGFR-induced AP1 activation in human HeLa cells preincubated for 1 hr prior to EGF stimulation by luciferase reporter gene assay. Format: cell-based.
Assay [12] has the same target. As to the kind of experiment: Inhibition of EGFR-induced ERK phosphorylation in human HeLa cells preincubated for 4 hrs prior to EGF stimulation by Western blotting. Format: cell-based. Summed up:
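Cells preincubated 4 h with vehicle, AG1478 or compound before a 10 min EGF treatment. Lysates cleared at 14000g for 30 min at 4 °C, resolved by SDS-PAGE and blotted to PVDF. Probed for phospho-ERK and reprobed for total ERK.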

For orientation: GI50 means the concentration giving 50% growth inhibition. A low value points to greater sensitivity of the cells. Usually TGI stands for the concentration at which net growth stops. Low readings indicate greater sensitivity of the cells, high ones lower sensitivity of the cells. For orientation: LC50 means the concentration that kills 50% of the test population. Higher therefore signals a less lethal substance. Usually IC50 stands for the midpoint of a concentration-inhibition curve. A higher IC50 goes with weaker potency in that assay.

T1 sequence (P00533 whole entry): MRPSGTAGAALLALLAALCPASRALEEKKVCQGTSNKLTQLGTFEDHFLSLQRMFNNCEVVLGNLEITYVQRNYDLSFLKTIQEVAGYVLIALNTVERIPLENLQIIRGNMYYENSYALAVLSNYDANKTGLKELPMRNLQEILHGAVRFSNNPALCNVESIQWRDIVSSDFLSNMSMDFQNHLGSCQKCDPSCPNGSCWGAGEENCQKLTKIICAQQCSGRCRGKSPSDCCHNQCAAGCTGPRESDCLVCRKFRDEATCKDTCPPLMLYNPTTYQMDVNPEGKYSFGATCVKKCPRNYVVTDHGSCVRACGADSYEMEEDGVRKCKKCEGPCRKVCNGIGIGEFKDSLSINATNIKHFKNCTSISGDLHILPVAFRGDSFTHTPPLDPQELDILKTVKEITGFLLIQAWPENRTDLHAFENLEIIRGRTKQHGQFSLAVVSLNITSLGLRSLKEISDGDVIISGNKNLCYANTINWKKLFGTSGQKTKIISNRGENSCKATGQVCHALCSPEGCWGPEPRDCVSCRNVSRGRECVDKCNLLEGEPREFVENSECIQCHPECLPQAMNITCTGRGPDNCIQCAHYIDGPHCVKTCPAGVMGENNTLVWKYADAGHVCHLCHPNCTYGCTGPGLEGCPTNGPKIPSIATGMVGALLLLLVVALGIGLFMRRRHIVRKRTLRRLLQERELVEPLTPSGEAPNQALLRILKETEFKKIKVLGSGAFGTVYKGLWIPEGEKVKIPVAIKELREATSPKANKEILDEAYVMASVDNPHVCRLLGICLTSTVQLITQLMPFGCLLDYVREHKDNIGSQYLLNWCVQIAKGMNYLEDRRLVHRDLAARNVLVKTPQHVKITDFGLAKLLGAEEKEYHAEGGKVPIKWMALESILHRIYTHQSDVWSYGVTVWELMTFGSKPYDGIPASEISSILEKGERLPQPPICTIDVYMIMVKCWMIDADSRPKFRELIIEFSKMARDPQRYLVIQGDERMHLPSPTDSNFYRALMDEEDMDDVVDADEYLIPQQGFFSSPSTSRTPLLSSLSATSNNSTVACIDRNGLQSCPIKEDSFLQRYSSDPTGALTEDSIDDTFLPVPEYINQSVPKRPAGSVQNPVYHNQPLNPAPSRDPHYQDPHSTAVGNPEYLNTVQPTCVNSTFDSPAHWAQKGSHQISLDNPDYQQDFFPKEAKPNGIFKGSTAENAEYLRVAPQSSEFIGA

As to `COc1cc2ncnc(Nc3cccc(Cl)c3)c2cc1OC`, in [1], the inhibition result was “Active”.
With `C/C=C(\C)C(O)C(C)/C=C(C)/C=C/CC(C)/C=C/c1oc(OC)c(CC)c(=O)c1C` (configuration not stated), in assay [2], it took 18.6 µM to inhibit growth by half (GI50), the TGI is over 22 µM and the CC50 was over 22 µM. In assay [3], the inhibition result is “inactive”. For the same compound, the inhibition result in assay [4] is “Active”. In addition, the outcome in assay [5] was inactive. In assay [6], this compound gave a GI50 of over 22 µM, an LC50 (concentration killing 50% of cells) of over 22 µM and a TGI of over 22 µM. In [7], the result was inactive. In addition, the inhibition result in assay [1] is “inactive”. In assay [8], this compound registered a GI50 of 21.5 µM, an LC50 of over 22 µM and a TGI of over 22 µM.
In the case of `C/C=C(\C)C(O[C@@H]1O[C@H](CO)[C@@H](O)[C@H](O)[C@H]1O)C(C)/C=C(C)/C=C/CC(C)/C=C/c1oc(OC)c(CC)c(=O)c1C` (some centres not stated), in assay [2], growth was halved (GI50) at 0.28 µM, net growth stopped (TGI) at 0.52 µM and the CC50 was found to be 1.08 µM. In assay [6], this compound returned a GI50 of 0.24 µM, an LC50 (concentration killing 50% of cells) of 0.82 µM and a TGI of 0.43 µM. In assay [8], this compound had a GI50 of 0.38 µM, an LC50 of 4.68 µM and a TGI of 1.23 µM.
Consider `C/C=C(\C)[C@H](O)[C@H](C)/C=C(C)/C=C/CC(C)/C=C/c1oc(OC)c(C)c(=O)c1C` (some centres not stated), for which the IC50 in [9] is 0.47 µM; in assay [10], 0.66 µM; in [11], under 0.007 µM. Further, the GI50 in [2] was 5 µM; in assay [6] it was 10.5 µM; in assay [8], 10.8 µM. In addition, the TGI in assay [2] was 13.5 µM; in [6], over 22 µM; in assay [8], 10.8 µM. For the same compound, the CC50 in [2] was over 22 µM. The inhibition entry in [3] and in assay [12] was “Active” in each case. Also, the result in assay [5] and in [7] was inactive. This compound also gave an LC50 (concentration killing 50% of cells) in assay [6] of over 22 µM. The inhibition entry in [1] is “inactive”. The LC50 in [8] came out at 11.5 µM.
On to `COc1cccc2c1C(=O)c1c(O)c3c(c(O)c1C2=O)C[C@@](O)(C(=O)CO)C[C@@H]3O[C@H]1C[C@H](N)[C@H](O)[C@H](C)O1` [DOXORUBICIN HYDROCHLORIDE], for which the GI50 in assay [2] worked out at 0.06 µM; in [6] it was 0.09 µM; in assay [8], 0.15 µM. The TGI stood at 0.2 µM in assay [2], 0.18 µM in assay [6] and 0.18 µM in assay [8]. Further, the CC50 in [2] worked out at 0.59 µM.
Regarding `C/C=C(\C)C(O[C@@H]1O[C@H](CO)[C@@H](O)[C@H](O)[C@H]1O)C(C)/C=C(C)/C=C/CC(C)/C=C/c1oc(OC)c(C)c(=O)c1C` (some centres not stated), the IC50 in [9] was determined as 0.06 µM; in [10] it was 0.17 µM; in [11], 0.16 µM. In addition, the GI50 came out at 0.53 µM in assay [2] and 0.5 µM in [6]. The TGI in [2] came out at 0.76 µM; in [6], 0.69 µM. Also, the CC50 in assay [2] amounted to 1.16 µM. In addition, the inhibition entry in assay [3] and in [1] was “inactive” throughout. Further, the outcome in assay [5] and in assay [7] was inactive. Also, in [6], the LC50 (concentration killing 50% of cells) was 1.01 µM. In assay [8], this compound gave a median lethal concentration (LC50) of 0.24 µM.
